How the values were obtained:
[1] = Selectivity index, ratio of IC50 for human MRC5 cells to IC50 for human A549 cells; type: toxicity; details: MRC5 cells versus A549 cells, read-out: Ratio IC50
Method in brief: (§1)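 Selectivity index is the IC50 in noncancerous MRC5 cells divided by the IC50 in the cancer line.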

[2] = Selectivity index, ratio of IC50 for human MRC5 cells to IC50 for human A375 cells; type: toxicity; details: MRC5 cells versus A375 cells, read-out: Ratio IC50; method in brief: as §1
A-375 = test: Cytotoxicity against human A375 cells assessed as reduction in cell viability after 48 hrs by MTT assay; type: functional, cell-based; details: for IC50: A-375, 48 h
Method in brief: (§2)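 Cells seeded at 1 × 10^4 per well, 24 h at 37 °C, 5% CO2, in RPMI-1640 with 10% FBS, penicillin and streptomycin. Compounds were prepared from DMSO stocks (50 mg/mL) and added at 2.5–50.0 μg/mL for 48 h; DMSO controls. MTT read-out; IC50 taken from a sigmoidal dose–response fit of % viability versus log concentration by nonlinear regression.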

A549 [3] = test: Cytotoxicity against human A549 cells assessed as reduction in cell viability after 48 hrs by MTT assay; type: functional, cell-based; details: for IC50: A549, 48 h; method in brief: as §2
MRC5 = test: Cytotoxicity against human MRC5 cells assessed as reduction in cell viability after 48 hrs by MTT assay; type: cell-based; details: MRC5, 48 h; method in brief: as §2
A549 [4] = test: Induction of apoptosis in human A549 cells assessed as live cells at cytotoxic IC50 after 24 hrs by Annexin V-FITC/propidium iodide staining based flow cytometry (reference value: 96.02%); type: functional
A549 [5] = test: Induction of apoptosis in human A549 cells assessed as early apoptotic cells at cytotoxic IC50 after 24 hrs by Annexin V-FITC/propidium iodide staining based flow cytometry (reference value: 2.25%); type: functional
A549 [6] = test: Induction of apoptosis in human A549 cells assessed as necrotic cells at cytotoxic IC50 after 24 hrs by Annexin V-FITC/propidium iodide staining based flow cytometry (reference value: 0.71%); type: functional
A549 [7] = test: Induction of apoptosis in human A549 cells assessed as late apoptotic cells at cytotoxic IC50 after 24 hrs by Annexin V-FITC/propidium iodide staining based flow cytometry (reference value: 1.02%); type: functional

Compound | selectivity ratio [1] | selectivity ratio [2] | Activity (A-375) | IC50 (A-375) [µM] | Activity (A549 [3]) | IC50 (A549 [3]) [µM] | IC50 (MRC5) [µM] | Activity (A549 [4]) [%] | Activity (A549 [5]) [%] | Activity (A549 [6]) [%] | Activity (A549 [7]) [%]
C=C(C)[C@@H]1CC[C@]2(C(=O)O)CC[C@]3(COC(=O)/C=C/c4ccc(O)c(O)c4)[C@H](CC[C@@H]4[C@@]5(C)CCC(=O)C(C)(C)[C@@H]5CC[C@]43C)[C@@H]12 | 0.63 | 1.25 | Dose-dependent effect | 7.7 | Dose-dependent effect | 15.5 | 9.7 |  |  |  | 
C=C(C)[C@@H]1CC[C@]2(C(=O)O)CC[C@]3(CO)[C@H](CC[C@@H]4[C@@]5(C)C[C@@H](OC(=O)/C=C/c6ccc(O)c(O)c6)[C@H](OC(=O)/C=C/c6ccc(O)cc6)C(C)(C)[C@@H]5CC[C@]43C)[C@@H]12 | 1.25 | 1.25 | Dose-dependent effect | 6.3 | Dose-dependent effect | 6.3 | 7.8 |  |  |  | 
CC1(C)CC[C@]2(C(=O)O)CC[C@]3(C)C(=CC[C@@H]4[C@@]5(C)C[C@@H](OC(=O)/C=C/c6ccc(O)c(O)c6)[C@H](O)C(C)(C)[C@@H]5CC[C@]43C)[C@@H]2C1 | 1.66 | 0.67 | Dose-dependent effect | 11.8 | Dose-dependent effect | 4.7 | 7.9 |  |  |  | 
C=C(C)[C@@H]1CC[C@]2(C(=O)O)CC[C@]3(C)[C@H](CC[C@@H]4[C@@]5(C)C[C@@H](OC(=O)/C=C/c6ccc(O)c(O)c6)[C@H](O)C(C)(C)[C@@H]5CC[C@]43C)[C@@H]12 | 0.5 | 1.25 | Dose-dependent effect | 6.3 | Dose-dependent effect | 15.8 | 7.9 |  |  |  | 
C=C(C)[C@@H]1CC[C@]2(C(=O)O)CC[C@]3(CO)[C@H](CC[C@@H]4[C@@]5(C)C[C@@H](OC(=O)/C=C/c6ccc(O)c(O)c6)[C@H](O)C(C)(C)[C@@H]5CC[C@]43C)[C@@H]12 | 1.2 | 1.6 | Dose-dependent effect | 11.5 | Dose-dependent effect | 15.4 | 18.5 |  |  |  | 
C=C(C)[C@@H]1CC[C@]2(C(=O)O)CC[C@]3(C)[C@H](CC[C@@H]4[C@@]5(C)CC[C@H](O)C(C)(C)[C@@H]5CC[C@]43C)[C@@H]12 [BETULINIC ACID] | 0.75 | 0.75 |  | 43.7 |  | 43.7 | 32.8 | 90.8 | 5.66 | 1.3 | 2.24
C=C(C)[C@@H]1CC[C@]2(C(=O)O)CC[C@]3(CO)[C@H](CC[C@@H]4[C@@]5(C)C[C@@H](OC(=O)/C=C/c6ccc(O)c(O)c6)[C@H](OC(=O)/C=C\c6ccc(O)cc6)C(C)(C)[C@@H]5CC[C@]43C)[C@@H]12 | 2 | 2.66 | Dose-dependent effect | 3.8 | Dose-dependent effect | 5 | 10 | 86.87 | 11.92 | 0.93 | 0.28
